Results published in PMC4433875 (European journal of medicinal chemistry, 2015).
pIC50: −log10 of the molar value. Blank lines part the entries; values can stand above or below the molecule they belong to.

How the values were obtained:
[1] = test system: most tested cancer cell lines; conditions: read-out: IC50 values for most tested cancer cell lines; original IBR2; cited from earlier work
[2] = test system: triple-negative human breast cancer cell line MDA-MB-468; experiment: XTT cell killing assay, MDA-MB-468; format: cell-based; conditions: growth inhibition
How it was run: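 MDA-MB-468 cells were grown in low-glucose DMEM with 10% FBS and 1% penicillin-streptomycin and plated one day before dosing. They received a four-day drug treatment, with the XTT proliferation kit read on day 6 after drug addition. Triplicate sets were compiled to give dose-dependent cytotoxicity.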

[3] = test system: panel of cancer cell lines; experiment: XTT assay, panel of cancer cell lines; format: cell-based, human
RAD51 = target: T1, RAD51 (Homo sapiens, UniProt Q06609); experiment: Multimer formation assay; format: biochemical; conditions: RAD51:IBR120 1:10 molar ratio, vs DMSO
T1 sequence (Q06609 1-339): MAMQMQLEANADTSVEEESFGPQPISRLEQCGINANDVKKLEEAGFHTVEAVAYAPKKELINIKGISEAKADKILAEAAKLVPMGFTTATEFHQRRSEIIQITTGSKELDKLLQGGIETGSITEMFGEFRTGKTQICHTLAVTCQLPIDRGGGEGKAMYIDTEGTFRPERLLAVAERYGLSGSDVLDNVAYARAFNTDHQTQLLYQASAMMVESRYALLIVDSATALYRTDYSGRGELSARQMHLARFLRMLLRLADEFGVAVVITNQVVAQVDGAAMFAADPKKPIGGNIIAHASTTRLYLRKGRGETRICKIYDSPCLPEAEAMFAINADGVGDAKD
How it was run: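 RAD51 (3.2 µg) was incubated with test compound (1:10 molar ratio) for 15 min at 37°C. Buffer was added (50mM triethanolamine-HCl pH7.5, 0.5mM Mg(OAc)2, 1mM DTT, 2mM ATP, 100 µg/ml BSA) and incubation continued 15 min. The mixture was run on a Superdex 200 gel filtration column equilibrated in the same buffer. Fractions were dot-blotted on PVDF and probed with anti-RAD51 mAb 14B4.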

[4] = test system: HeLa cells stably expressing DR-GFP; experiment: I-SceI inducible gene conversion; format: cell-based, human; conditions: 10 or 20 µM, 24 hours, flow cytometry
How it was run: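 HeLa cells carrying stably integrated DR-GFP, selected with 2 µg/mL puromycin, were transfected with the I-SceI expression vector pCBASce for 24 h to induce DSBs. Cells were then exposed to DMSO or 10 or 20 µM test compound for another 24 h, trypsinized and analysed by flow cytometry for the percentage of GFP-positive cells. Three independent experiments, means±SD.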

SMILES: O=S(=O)(Cc1ccccc1)N1C=Cc2ccccc2C1c1c[nH]c2ccccc12 (centres unmarked) [IBR2]
- pIC50 [1]: 4.70 to 4.92

SMILES: O=S(=O)(Cc1ccccc1)N1CC=Cc2ccccc2[C@@H]1c1c[nH]c2ccccc12 [IBR115]
- change of activity on increasing the central ring size from six to seven [2]: minimal change of activity

SMILES: O=S(=O)(Cc1ccccc1)N1CC=Cc2ccccc2[C@H]1c1c[nH]c2ccccc12 [IBR116]
- change of activity on increasing the central ring size from six to seven [2]: almost complete loss of function

SMILES: O=S(=O)(Cc1ccccc1)N1CCc2ccccc2[C@@H]1c1n[nH]c2ccccc12 [IBR117, (R)-1-(1H-Indazol-3-yl)-2-phenylmethanesulfonyl-1,2,3,4-tetrahydro-isoquinoline]
- fold increase in activity compared to parental compound IBR2 [2]: 1.6~2.4 fold

- pIC50 ([3]; Homo sapiens, read-out: IC50 values in most tested cancer cell lines): 5.30 to 5.52
- RAD51 multimerization (gel filtration elution profile) (RAD51): can inhibit RAD51 multimerization
SMILES: O=S(=O)(Cc1ccccc1)N1Cc2ccccc2[C@@H]1c1c[nH]c2ccccc12 [IBR120, (R)-3-(2-(benzylsulfonyl)isoindolin-1-yl)-1H-indole]
- difference between the IC50 values in normal and cancer cells ([3]; normal MCF10A vs cancer cell lines): Approximately 10 fold
- HR frequency (GFP positive population) [4]: significantly reduced
